Results on two compounds are retold here after ChEMBL document CHEMBL5252546, “Salutaxel, a Conjugate of Docetaxel and a Muramyl Dipeptide (MDP) Analogue, Acts as Multifunctional Prodrug That Inhibits Tumor Growth and Metastasis” (J Med Chem, 2018).

A short description of data set [1]: Clearance in female Beagle dog at 4 mg/kg,iv measured upto 24 hrs. Type of data set: ADME, organism-based, Canis lupus familiaris. The conditions noted are these: in vivo. The procedure, abridged: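 Beagle dogs were given a single iv infusion at 1, 2 or 4 mg/kg. Plasma parent drug and released docetaxel were followed over time. Cmax, Tmax, AUC, MRT, t1/2, CL and Vss were reported by sex and for all dogs combined.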

Data set [2] can be described thus: Toxicity in Beagle dog assessed as effect on respiratory frequency at 1 to 4 mg/kg,iv. Type of data set: organism-based, Canis lupus familiaris. The settings on record: in vivo, dose 1-4 mg/kg.
The nature of data set [3]: Prodrug conversion in mouse tumor implanted with mouse 4T1 cells assessed as Tmax of docetaxel at 4 mg/kg,iv measured upto 72 hrs. The format is ADME, organism-based, Neoplasm. The settings on record: in vivo.
Data set [4] in a line: Toxicity in HaM/ICR mouse assessed as effect on motor coordination at 5 to 20 mg/kg,iv. The format is organism-based. The settings on record: in vivo, dose 5-20 mg/kg.
Data set [5] in a line: Tmax in rat at 4 mg/kg,iv measured upto 24 hrs. Type of data set: ADME, organism-based. The conditions noted are these: in vivo.
In data set [6] the test system is 4T1. Put plainly: Antitumor activity against mouse 4T1 cells implanted in BALB/c mouse assessed as decrease in neutrophil in peripheral blood at 20 mg/kg,iv administrated qd for 2 days by blood smear staining microscopic analysis. Type of data set: functional, organism-based. The conditions noted are these: time 2.0 day. The method in brief:
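Day 19 after 4T1 implantation, mice randomised into five groups; iv vehicle or 20 mg/kg plus ip C12-iE-DAP (50 μg/mouse) and MDP (100 μg/mouse) once daily for 2 days; blood taken 6 h later; neutrophils/leukocytes counted on stained blood smears at 1000× light microscopy.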

The nature of data set [7]: Stability in mouse hepatocyte assessed as compound remaining at 3 uM incubated upto 120 mins. The conditions noted are these: hepatocytes, 2 h. Type of data set: ADME, cell-based.
The test system of data set [8] is 4T1. Put plainly: Antitumor activity against mouse 4T1 cells implanted in BALB/c mouse assessed as decrease in spleen MDSC cells at 5 mg/kg,iv measured after 28 days (reference value: 38%). The settings on record: time 28 day. The format is functional. Further details: scale not given: the % may be the effect or the level left.
A short description of data set [9]: MRT (0 to infinity) in female rat at 4 mg/kg,iv measured upto 24 hrs. The settings on record: in vivo. Type of data set: ADME, organism-based.
In data set [10] the test system is 4T1. Put plainly: Antitumor activity against mouse 4T1 cells implanted in BALB/c mouse assessed as decrease in spleen MMP9 expression level at 5 to 20 mg/kg,iv administrated once per week for 4 weeks by western blot assay. The format is functional, organism-based. The settings on record: dose 5-20 mg/kg. The method in brief: (§1)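 4T1 fat-pad model in BALB/c mice, iv once weekly for 4 weeks; MMP9, MMP2 and NOD1 in spleen, lung and tumour by western blot, β-actin loading control; bands averaged over five mice per group, representative of two independent experiments.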
(A western blot detects proteins with antibodies after separation by electrophoresis.)

Data set [11] in a line: Toxicity in male Sprague-Dawley rat assessed as testicular atrophy at 2 to 8 mg/kg,iv measured upto 24 hrs. Type of data set: organism-based. The settings on record: in vivo, dose 2-8 mg/kg.
Data set [12] can be described thus: Half life in rat at 4 mg/kg,iv measured upto 24 hrs. The conditions noted are these: in vivo. The format is ADME, organism-based.
The nature of data set [13]: Drug metabolism in monkey hepatocytes assessed as docetaxel metabolite formation at 20 uM incubated for 180 mins. The settings on record: rhesus monkey, 3 h. Type of data set: ADME, cell-based, Macaca mulatta, Hepatocyte.
Data set [14] can be described thus: MRT (0 to infinity) in male Beagle dog at 2 mg/kg,iv measured upto 24 hrs. The format is ADME, organism-based, Canis lupus familiaris. The settings on record: in vivo.
Data set [15] can be described thus: Tmax in female Beagle dog at 4 mg/kg,iv measured upto 24 hrs. The conditions noted are these: in vivo. Type of data set: ADME, organism-based, Canis lupus familiaris.
A short description of data set [16]: Stability in dog hepatocyte assessed as compound remaining at 3 uM incubated upto 120 mins. The conditions noted are these: hepatocytes, 2 h. The format is ADME, cell-based, Canis lupus familiaris.
For the next data set, the target named is Cytochrome P450 2C8 (Homo sapiens, UniProt P10632). Put plainly: Inhibition of CYP2C8 in human liver microsomes using probe substrate in presence of NADPH. Type of data set: ADME, Microsome. For orientation: Liver microsomes are vesicles of endoplasmic reticulum, rich in cytochrome P450 enzymes.
A short description of data set [17]: AUC (0-t) in rat at 8 mg/kg,iv measured upto 24 hrs. Type of data set: ADME, organism-based. Further details: dose 8 mg/kg, time < 24 hrs, route iv. The settings on record: in vivo. The method in brief: (§2)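 Single iv dose: rats 2, 4 or 8 mg/kg by intravenous injection; Beagle dogs 1, 2 or 4 mg/kg by intravenous infusion. Plasma concentration–time data were analysed by sex and pooled. Reported parameters: Cmax, Tmax, AUC0−t, AUC0−∞, MRT0−∞, t1/2, CL, Vss, given as mean ± SD.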

Data set [18] is described as follows: Clearance in rat at 2 mg/kg,iv measured upto 24 hrs. Type of data set: ADME, organism-based. The settings on record: in vivo. The procedure, abridged:
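Rats were given a single iv injection at 2, 4 or 8 mg/kg. Plasma parent drug and released docetaxel were followed over time. Cmax, Tmax, AUC, MRT, t1/2, CL and Vss were reported for males, females and all animals combined.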

In data set [19] the test system is 4T1. As to the kind of experiment: Antitumor activity against mouse 4T1 cells implanted in BALB/c mouse assessed as increase in spleen NOD1 expression level at 5 to 20 mg/kg,iv administrated once per week for 4 weeks by western blot assay. The format is functional, organism-based. The conditions noted are these: dose 5-20 mg/kg. The procedure, abridged: as §1

Data set [20] in a line: Chronic toxicity in female Beagle dog at 3 to 18 mg/kg,iv administered once per week for 30 days. The conditions noted are these: in vivo, 720 h, dose 3-18 mg/kg, time 30 day. Type of data set: organism-based, Canis lupus familiaris. The method in brief: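 Long-term toxicity: rats given iv 2, 4 or 8 mg/kg and dogs 3, 6 or 18 mg/kg once weekly over 30 days; toxicokinetics recorded; highest non-severely toxic dose determined by sex.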

For data set [21], the system named is 4T1. As to the kind of experiment: Antitumor activity against mouse 4T1 cells implanted in BALB/c mouse assessed as decrease in MMP8 mRNA expression in lung at 20 mg/kg,iv administrated qd for 2 days by qRT-PCR analysis. The format is functional, organism-based. The conditions noted are these: time 2.0 day. The method in brief: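 Day 19 after 4T1 implantation, mice randomised into five groups; iv vehicle or 20 mg/kg plus ip C12-iE-DAP (50 μg/mouse) and MDP (100 μg/mouse) once daily for 2 days; killed after 48 h; lung mRNA for MMP8, MMP9, PROK2, S100A8, S100A9 and IL-1β by qPCR; mean ± SEM.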

Data set [22] can be described thus: Tmax in female rat at 4 mg/kg,iv measured upto 24 hrs. The conditions noted are these: in vivo. Type of data set: ADME, organism-based.
Data set [23] can be described thus: AUC (0-infinity) in female rat at 8 mg/kg,iv measured upto 24 hrs. Type of data set: ADME, organism-based. Further details: dose 8 mg/kg, time < 24 hrs, route iv. The conditions noted are these: in vivo. The method in brief:
as §2

Data set [24] in a line: Drug metabolism in mouse hepatocytes assessed as docetaxel metabolite formation at 20 uM incubated for 180 mins. The settings on record: 3 h. Type of data set: ADME, cell-based, Hepatocyte.
The next data set can be described thus: in vivo. The conditions noted are these: mouse, tumor, iv, 5.7 mg/kg.
Data set [25] in a line: Tmax in mouse tumor implanted with mouse 4T1 cells at 5.7 mg/kg,iv measured upto 72 hrs. Type of data set: ADME, organism-based, Neoplasm.
Data set [26] is described as follows: Drug concentration in plasma of Beagle dog at 1.14 mg/kg,iv measured upto 24 hrs. The format is ADME, organism-based, Canis lupus familiaris. The conditions noted are these: in vivo. The method in brief: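 Taxane given as a single intravenous dose: 2.28 mg/kg to rats by injection and 1.14 mg/kg to Beagle dogs by infusion. Plasma concentrations were then measured.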

Data set [27] deals with 4T1. As to the kind of experiment: Antitumor activity against mouse 4T1 cells implanted in BALB/c mouse assessed as decrease in spleen MMP2 expression level at 5.7 mg/kg,iv administrated once per week for 4 weeks by western blot assay. Type of data set: functional, organism-based. The method in brief:
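4T1 cells injected into mammary fat pads of BALB/c mice. Saline vehicle or test article given iv once weekly for 4 weeks. Spleen, lung and tumor lysates immunoblotted for MMP2/MMP9 with β-actin as loading control. Bands averaged over five mice per group, representative of two independent experiments.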

A short description of data set [28]: Toxicity in BALB/c mouse xenografted with human MDA-MB-231 cells assessed as side effects at 5.7 mg/kg,iv administrated once per week for 3 weeks. The format is organism-based. The conditions noted are these: in vivo, 504 h. The method in brief:
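Nude BALB/c nu/nu mice received subcutaneous human tumour cells into the right flank. Dosing started at mean tumour volume of 100–120 mm3, iv once weekly for 3 weeks; the taxane arm was an equimolar control. Body weight and overt side effects were monitored. Mean ± SEM, n = 8.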

SMILES strings stand for the structures. Active and inactive are the calls of the source.

Sequence of Cytochrome P450 2C8 (P10632 whole entry, the tested form may be a part): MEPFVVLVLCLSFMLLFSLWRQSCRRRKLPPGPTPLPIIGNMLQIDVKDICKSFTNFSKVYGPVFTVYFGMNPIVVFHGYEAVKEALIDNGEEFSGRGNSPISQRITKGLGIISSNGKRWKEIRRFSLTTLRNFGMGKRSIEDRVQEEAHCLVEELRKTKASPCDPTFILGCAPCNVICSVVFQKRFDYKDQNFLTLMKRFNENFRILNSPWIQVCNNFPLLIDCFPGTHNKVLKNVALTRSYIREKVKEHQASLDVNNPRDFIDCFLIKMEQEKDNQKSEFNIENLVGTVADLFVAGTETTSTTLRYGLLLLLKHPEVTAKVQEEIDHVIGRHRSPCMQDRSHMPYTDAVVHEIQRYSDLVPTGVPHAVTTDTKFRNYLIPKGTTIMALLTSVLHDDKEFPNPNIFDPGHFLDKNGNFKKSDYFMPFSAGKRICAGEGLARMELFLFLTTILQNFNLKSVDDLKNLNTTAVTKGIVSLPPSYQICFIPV

In the case of `CC(=O)O[C@@]12CO[C@@H]1C[C@H](O)[C@@]1(C)C(=O)[C@H](O)C3=C(C)[C@@H](OC(=O)[C@H](OC(=O)CCC(=O)NCCCC[C@H](NC(=O)CC[C@@H](NC(=O)[C@H](C)NC(=O)/C=C/c4ccc(F)cc4Cl)C(N)=O)C(=O)O)[C@@H](NC(=O)OC(C)(C)C)c4ccccc4)C[C@@](O)([C@@H](OC(=O)c4ccccc4)[C@H]21)C3(C)C`, the clearance (in general, the rate of elimination divided by the concentration) in [1] turned out to be 3.85 mL/min/kg; in [18], 6.66 mL/min/kg. Also, the Activity result in [2] is listed as “Non-Toxic”; in data set [4], “Non-Toxic”; with 4T1 [8] it was 36.2%; in data set [11], “Toxic”; in data set [20], “Non-Toxic”. The Tmax (usually the time at which the peak concentration occurs) in data set [3] is 30 min; in data set [5] it was 4.98 min; in data set [15], 30 min; in [22], 4.98 min. The outcome in the data set with 4T1 [6], with 4T1 [10], in the data set with 4T1 [19] and in the data set on 4T1 [21] was Active. Further, the Stability result in [7] and in data set [16] was “Stable” each time. The figures for the MRT inf in data set [9] and in data set [14] were 15.7 min and 13.1 min, respectively. For the same compound, the half-life (as a rule, the time needed for the level to fall by half in the phase considered) in data set [12] is 10.6 min. In addition, the Drug metabolism result in [13] and in data set [24] was “Metabolite_Detected” in each case. Besides, the 50% inhibitory concentration (IC50) (usually the concentration needed to halve the response being measured) on Cytochrome P450 2C8 stood at 9.97 µM. Also, the AUC(0-t) (in general, the area under the concentration-time curve up to a stated or last time point) at 24 h in data set [17] is 45800 ng·h/mL. The AUC(0-inf) (commonly the area under the concentration-time curve extrapolated to infinity) in data set [23] came out at 39400 ng·h/mL.
`CC(=O)O[C@@]12CO[C@@H]1C[C@H](O)[C@@]1(C)C(=O)[C@H](O)C3=C(C)[C@@H](OC(=O)[C@H](O)[C@@H](NC(=O)OC(C)(C)C)c4ccccc4)C[C@@](O)([C@@H](OC(=O)c4ccccc4)[C@H]21)C3(C)C` [DOCETAXEL ANHYDROUS] displayed an AUC(0-t) at 72 h in “in vivo” of 27 µM·h. For the same compound, in data set [25], the time of peak concentration (Tmax) came to 30 min. In addition, the Drug uptake in [26] worked out at 0.8%. For the same compound, the outcome with 4T1 [27] was inactive. Also, in [28], the Activity entry was “Non-Toxic”.
